Active and inactive are the calls of the source. The calls are words filed in the database; no cut-off is given here.

For assay [1], the target named is T1, Free fatty acid receptor 4 (Homo sapiens) (UniProt Q5NUL3).
T1 sequence (whole entry): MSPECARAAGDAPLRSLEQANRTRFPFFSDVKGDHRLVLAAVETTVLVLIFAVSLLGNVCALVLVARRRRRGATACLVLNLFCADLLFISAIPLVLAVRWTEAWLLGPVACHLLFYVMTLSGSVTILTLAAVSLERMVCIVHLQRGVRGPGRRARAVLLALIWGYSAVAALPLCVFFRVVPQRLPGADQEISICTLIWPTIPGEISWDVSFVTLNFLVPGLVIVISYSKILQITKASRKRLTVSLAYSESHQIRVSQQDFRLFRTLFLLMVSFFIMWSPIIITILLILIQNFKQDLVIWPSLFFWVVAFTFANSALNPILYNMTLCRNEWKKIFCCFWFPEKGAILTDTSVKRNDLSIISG
Nature of the assay: Agonist activity at human GPR120-G-alpha-16 fusion protein expressed in Flp-in HEK293 cells assessed as effect on intracellular calcium concentration at 10 uM by FLIPR assay relative to […]. It counts as functional, cell-based. The essentials:
(§1)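 FLIPR fluorometric measurement of intracellular Ca2+ in HEK293 cells expressing human GPR40 or human GPR120. Test compound at 10 µM; response expressed as percent of that evoked by 10 µM α-linolenic acid reference. Means of at least three experiments.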
A general note: Calcium flux is commonly read through the fluorescence of an indicator in the cells.

The target of assay [2] is T2, Free fatty acid receptor 1 (Homo sapiens, UniProt O14842). In words: Agonist activity at human GPR40 expressed in T-REx HEK293 cells assessed as effect on intracellular calcium concentration at 10 uM by FLIPR assay relative to […]. The format is functional, cell-based. The method, boiled down: as §1
In assay [3] the target is T2, Free fatty acid receptor 1. Nature of the assay: Agonist activity at human GPR40 expressed in T-REx HEK293 cells assessed as effect on intracellular calcium concentration by FLIPR assay. The format is functional, cell-based. The method, boiled down:
(§2)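 Intracellular Ca2+ rise read by FLIPR in HEK293 cells expressing human GPR120 or human GPR40; EC50 values derived from concentration–response, means of at least three experiments.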

Assay [4] is filed under the species Homo sapiens. Nature of the assay: Selectivity index, ratio of EC50 for human GPR40 to EC50 for human GPR120. The essentials:
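Selectivity index computed as EC50 at GPR40 divided by EC50 at GPR120, both from FLIPR Ca2+ assays in HEK293 cells expressing each human receptor; EC50 means of at least three experiments.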

In assay [5] the target is T3, Free fatty acid receptor 4 (Homo sapiens, UniProt Q5NUL3).
T3 sequence (Q5NUL3 whole entry): T1 sequence (whole entry)
In words: Agonist activity at human GPR120-G-alpha-16 fusion protein expressed in Flp-in HEK293 cells assessed as effect on intracellular calcium concentration by FLIPR assay. It counts as functional, cell-based. The essentials:
as §2

Assay [6] deals with HEK293. Nature of the assay: Agonist activity at PPAR expressed in HEK293 cells at 10 to 100 uM after 12 to 16 hrs by luciferase-beta galactosidase transactivation assay. The format is functional, cell-based.

T2 sequence (O14842 whole entry): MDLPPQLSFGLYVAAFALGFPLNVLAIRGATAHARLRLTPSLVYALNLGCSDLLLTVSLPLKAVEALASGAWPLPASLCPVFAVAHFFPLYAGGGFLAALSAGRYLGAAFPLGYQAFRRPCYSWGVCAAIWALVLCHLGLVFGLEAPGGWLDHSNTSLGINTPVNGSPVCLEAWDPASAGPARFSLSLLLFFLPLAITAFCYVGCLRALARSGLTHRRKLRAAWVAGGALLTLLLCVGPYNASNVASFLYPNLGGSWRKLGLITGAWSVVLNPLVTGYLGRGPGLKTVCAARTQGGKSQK

Turning to `Cc1cccc(N(CCOc2ccc(CCCC(=O)O)cc2)c2ccccc2)n1`, the Activity in assay [1] turned out to be 81%; in assay [2], 34%.
On the same counts, the results for `O=C(O)CCCc1ccc(OCCN(c2ccccc2)c2ccccc2)cc1` are 88% and 21%.
With `CN(CCOc1ccc(CCC(=O)O)cc1)c1ccccn1`, the Activity stood at 0% in assay [1] and 58% in assay [2].
With `O=C(O)CCCc1ccc(OCCN(c2ccc3ccccc3c2)c2ccccn2)cc1`, the results for the Activity in assay [1] and in assay [2] were 37% and 27%, respectively.
`CCCN(CCOc1ccc(CCC(=O)O)cc1)c1ccccn1`: the Activity in assay [1] was 57%; in assay [2], 125%.
Regarding `O=C(O)CCCCc1ccc(OCCN(c2ccccc2)c2ccccn2)cc1`, the Activity in assay [1] came to 58%; in assay [2], 99%.
For `O=C(O)CCCc1ccc(OCCN(c2ccccc2)c2nc3ccccc3s2)cc1`, the Activity in assay [1] came out at 73%; in assay [2] it was 32%.
Regarding `O=C(O)CCCc1ccc(OCCN(c2ccccc2)c2cc(Cl)ccn2)cc1`, the Activity in assay [1] amounted to 100%; in assay [2] it was 68%.
Consider `O=C(O)CCc1ccc(OCCN(c2ccccn2)c2ccccn2)cc1`, for which the Activity in assay [1] and in assay [2] was 0% in each case.
`O=C(O)CCCc1ccc(OCCN(c2cccnc2)c2ccccn2)cc1`: the Activity in assay [1] stood at 65%; in assay [2], 1%.
Turning to `O=C(O)CCCc1ccc(OCCN(Cc2ccccc2)c2ccccn2)cc1`, the Activity was determined as 56% in assay [1] and 26% in assay [2].
`CCCCCCN(CCOc1ccc(CCC(=O)O)cc1)c1ccccn1`: the Activity in assay [1] turned out to be 31%; in assay [2], 104%.
With `O=C(O)CCCc1ccc(OCCN(c2cccc(F)c2)c2ccccn2)cc1`, the results for the Activity in assay [1] and in assay [2] were 71% and 33%, respectively.
Regarding `CCCCN(CCOc1ccc(CCC(=O)O)cc1)c1ccccn1`, the Activity in assay [1] turned out to be 33%; in assay [2], 215%.
With `O=C(O)CCCc1ccc(OCCN(c2ccccc2)c2nccs2)cc1`, the half-maximal effective concentration (EC50) in assay [3] came out at 21 µM; in assay [5] it was 1.7 µM. Moreover, in assay [4], the Ratio EC50 was determined as 12. Further, the Activity was determined as 106% in assay [1] and 30% in assay [2].
Regarding `O=C(O)CCCc1ccc(OCCN(c2ccccc2)c2nc3ccccc3o2)cc1`, the Activity worked out at 43% in assay [1] and 8% in assay [2].
In the same order, the values of `O=C(O)CCCc1ccc(OCCN(c2ccccc2)c2cccc(Cl)n2)cc1` are 70% and 32%.
For the compound `O=C(O)CCc1ccc(OCCN(c2ccccc2)c2ccccn2)cc1`, the figures for the Activity in assay [1] and in assay [2] were 56% and 98%, respectively.
For `O=C(O)CCCc1ccc(OCCN(c2ccccc2)c2ccccn2)cc1`, the values for the 50% effective concentration (EC50) in assay [3] and in assay [5] were 19 µM and 1.2 µM, respectively. Moreover, the Ratio EC50 in assay [4] was found to be 16. Besides, in assay [6], the result was inactive. Further, the Activity in assay [1] was 115%; in assay [2] it was 26%.
With `CC/C=C\C/C=C\C/C=C\CCCCCCCC(=O)O` [LINOLENIC ACID], the half-maximal effective concentration (EC50) in assay [3] worked out at 5.2 µM; in assay [5], 2.6 µM. In addition, in assay [4], the Ratio EC50 is 2. In addition, the Activity in assay [1] and in assay [2] was 100% each time.
Turning to `Cc1ccc(N(CCOc2ccc(CCCC(=O)O)cc2)c2ccccn2)cc1`, the Activity in assay [1] came to 78%; in assay [2], 26%.
With `CCCCCCCN(CCOc1ccc(CCC(=O)O)cc1)c1ccccn1`, the values for the Activity in assay [1] and in assay [2] were 0% and 99%, respectively.
For the compound `CCCCN(CCOc1ccc(CCCC(=O)O)cc1)c1ccccn1`, the Activity in assay [1] was 41%; in assay [2] it was 10%.
On the same counts, the results for `O=C(O)CCCc1ccc(OCCN(c2ccc(F)cc2)c2ccccn2)cc1` are 59% and 23%.
As to `CCCCCCCCCN(CCOc1ccc(CCC(=O)O)cc1)c1ccccn1`, the results for the Activity in assay [1] and in assay [2] were 0% and 121%, respectively.
`Cc1ccnc(N(CCOc2ccc(CCCC(=O)O)cc2)c2ccccc2)c1`: the results for the Activity in assay [1] and in assay [2] were 81% and 43%, respectively.
As for `CCN(CCOc1ccc(CCC(=O)O)cc1)c1ccccn1`, the Activity in assay [1] worked out at 45%; in assay [2], 147%.

One may read the EC50 as the concentration at which the effect is half-maximal.

Values taken from ChEMBL document CHEMBL1140222, “Identification of G protein-coupled receptor 120-selective agonists derived from PPARgamma agonists” (J Med Chem, 2008).
